Sampled rows, rich in hits. Any-hit rate of the full collection: about 1.5%.
RanGTP-Imp inh = inhibitors of RanGTP-importin-beta interaction, primary screen, biochemical, FRET, CFP-Ran, YFP-importin-beta, homogeneous | Ran GTPase (GTP-bound) - importin-beta complex | cell-free CFP-Ran/YFP-importin-beta FRET ratio | inhibition, % (test concentration not listed) | 1.1% of 300,000 active | AID 2216, 2009;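 active = more than half of the replicate wells show a fall in the fluorescence ratio signal beyond about 16%, limit read from the data, passing the limit was not always enough; inconclusive = exactly half of the replicate wells pass the set limit; inactive = fewer than half of replicates pass the limit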;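 note: 0% = DMSO wells and 100% = Ran loaded with GDP instead of GTP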
Runt-SMMHC FRET = inhibitors of RUNX1 Runt–CBFb-SMMHC binding, primary screen, biochemical, FRET, Cerulean-Runt, Venus-CBFb-SMMHC, uHTS | Runt-related transcription factor 1 (Homo sapiens) + Core-binding factor subunit beta … | Cerulean-Runt/Venus-CBFb-SMMHC FRET ratio 530/480, 1 h | inhibition, % at 20 µM | 0.74% of 220,000 active | AID 1434, 2008;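 active = mean inhibition across duplicate retests at 20 µM reaching about 50%, limit read from the data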;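 note: 0% = DMSO wells and 100% = wells with excess untagged CBFb-SMMHC; inhibitors lower the FRET ratio by blocking Runt binding to CBFb-SMMHC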
Target sequence (Q01196 whole entry, looked up): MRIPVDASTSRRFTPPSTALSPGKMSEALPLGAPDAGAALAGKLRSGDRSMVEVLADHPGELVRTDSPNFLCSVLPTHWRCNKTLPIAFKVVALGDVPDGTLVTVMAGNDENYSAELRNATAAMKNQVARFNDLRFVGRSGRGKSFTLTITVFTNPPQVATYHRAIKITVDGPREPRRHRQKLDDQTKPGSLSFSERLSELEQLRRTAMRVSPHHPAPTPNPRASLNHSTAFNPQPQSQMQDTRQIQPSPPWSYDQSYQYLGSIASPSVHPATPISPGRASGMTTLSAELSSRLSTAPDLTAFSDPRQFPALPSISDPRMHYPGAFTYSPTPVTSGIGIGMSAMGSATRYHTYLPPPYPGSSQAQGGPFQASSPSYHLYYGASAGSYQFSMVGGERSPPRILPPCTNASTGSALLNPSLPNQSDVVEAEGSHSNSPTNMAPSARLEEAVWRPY
Target sequence (Q13951 whole entry, looked up): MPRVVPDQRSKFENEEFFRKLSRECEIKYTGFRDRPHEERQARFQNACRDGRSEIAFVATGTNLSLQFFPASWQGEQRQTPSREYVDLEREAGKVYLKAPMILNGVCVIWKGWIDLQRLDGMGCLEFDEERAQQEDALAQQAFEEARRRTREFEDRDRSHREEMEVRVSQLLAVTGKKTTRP
Hck-Nef inh = inhibitors of Nef-activated human Hck kinase, primary screen, biochemical, Z-Lyte FRET, 384-well, Hck-YEEI | Tyrosine-protein kinase HCK (Homo sapiens), P08631 | Recombinant Hck-YEEI plus Nef, Z-Lyte FRET kinase assay | inhibition, % at 20 µM | 0.68% of 220,000 active | AID 463187, 2010;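 active = Hck-Nef kinase inhibition above about 50%, limit read from the data; inactive = inhibition below that limit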;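 note: 0% = DMSO with Hck plus Nef and 100% = Hck alone without Nef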
CaV13 ICDI inh = Primary screen for inhibitors of IQ motif and Ca2+-dependent inactivation inhibitor domain binding in CACNA1D, Förster resonance energy transfer in living cells, …; HEK cells, CFP/YFP FRET ICDI-IQ, plate reader, 10 min; percent FRET-ratio fall versus neutral wells; inhibition, % at 12.3 µM; 0.098% of 340,000 active;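 active = mean replicate inhibition of at least 30% and at least 1% of replicates passing that level; inconclusive = only one of the two criteria is met; inactive = neither criterion is met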;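 note: 0% = median of the neutral control wells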
Runt-CBFb FRET = inhibitors of RUNX1 Runt–CBFb binding, primary screen, biochemical, FRET, Cerulean-Runt, Venus-CBFb, uHTS | Runt-related transcription factor 1 (Homo sapiens) + Core-binding factor subunit beta … | AID 1496, 2009 | 0.46% of 220,000 active | inhibition, % at 20 µM | Cerulean-Runt/Venus-CBFb FRET ratio 530/480, 1 h;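 active = inhibition over about 50% at 20 µM in the single-dose screen, limit read from the data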;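 note: 0% = DMSO wells and 100% = excess unlabeled CBFb competitor control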
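test system = Cerulean-tagged RUNX1 Runt domain (FRET donor) fusion protein | reagent = Venus-CBFb binding partner, 100 nM | incubation = protein complex preformed 1 h, compound exposure 1 h, room temperature, dark | detection = FRET fluorescence | read-out basis = loss of energy transfer signal | controls = 5 µM unlabeled CBFb as full-inhibition high control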
An asterisk follows results filed as active; ? = inconclusive; / = no result shown.

SMILES	RanGTP-Imp inh	Runt-SMMHC FRET	Hck-Nef inh	CaV13 ICDI inh	Runt-CBFb FRET
CCC1OC23CCCCC2C(C#N)(C(=N)O3)C1(C#N)C#N (stereo unspecified)	27*	52	0	-9	24
CN(C)/C=N/C1=C(C#N)C(c2ccc(Br)cc2)c2ccc3ccccc3c2O1 (stereo unspecified)	21*	/	/	-5	/
c1nc2n(n1)C1=C(CCCC1)C1(CCCCC1)N2	15*	0	26	-11	-1
Cn1c(N2CCOCC2)c(/C=N/O)c2ccccc21	2	3	21	-5	-1
Cc1csc2c(=O)sc(NC(=O)c3cccs3)nc12	0	87*	28	-17	40
Cc1ccc(NC2=CC(=O)CC(c3ccccc3)C2)cc1 (stereo unspecified)	?	1	-1	0	-1
CCn1nc(NC(=O)Cc2ccc(OC)cc2)c2cc3cc(C)ccc3nc21	19*	39	-6	-4	22
Brc1ccc(C2=Nn3c(nnc3-c3cccnc3)SC2)s1	0	4	0	/	0
Cc1ccccc1Cn1ccc(NC(=O)c2cc3nc(-c4ccco4)cc(C(F)(F)F)n3n2)n1	54*	-4	6	-5	5
CC(C)NC(=O)/C(C#N)=C/c1cccc(NC(=O)c2ccccc2Cl)c1	-3	8	1	-5	0
COc1ccc(CNC(=O)CCCNS(=O)(=O)c2cccc3nonc23)cc1	63*	0	-1	-4	-1
CCOC(=O)C1C(c2ccc(OC)cc2)N(C)OC1(O)C(F)(F)F (stereo unspecified)	22*	2	20	-6	0
O=C(COC(=O)Cc1c[nH]c2ccccc12)Nc1ccc(Cl)cc1	/	/	/	-5	/
CCOC(=O)C(=Cc1ccc(Br)cc1)C(=O)OCC	2	1	-18	-19	6
CCOC(=O)CSc1nc(N2CCOCC2)c2c(c1C#N)CC(C)(C)N(C)C2	19*	84*	0	-3	60*
N=c1c(C(=O)NCc2ccco2)cc2c(=O)n3ccccc3nc2n1Cc1ccccc1	117*	58*	8	-3	19
CCCn1c(=NC(=O)c2ccc3c(c2)OCO3)c(C#N)cc2c(=O)n3cccc(C)c3nc21	/	67*	/	/	125*
C/C(=N\NC(=O)c1cccc(Br)c1)c1cccnc1	2	/	/	/	/
CCCCOCCCNC(=O)C1c2ccccc2Oc2ccccc21	2	/	/	2	/
CC(C)N1CCc2c(sc(NC(=O)CCS(=O)(=O)c3ccccc3)c2C(N)=O)C1	153*	/	/	/	/
Cc1ccc2nc3c(cc(C#N)c(=N)n3CCCN3CCOCC3)c(=O)n2c1	/	/	12	/	/
N=c1c(C(=O)NCc2ccco2)cc2c(=O)n3ccccc3nc2n1C1CCCC1	135*	/	/	8	/
CON=C1CCN(c2ncc(C(F)(F)F)cc2Cl)CC1	1	0	3	-4	0
O=C(N/N=C1/CCS(=O)(=O)c2ccc(F)cc21)c1ccccn1	1	-3	20	-4	2
COCCn1c(SCC(=O)Nc2sc(C)c(C)c2C#N)nnc1-c1ccc(OC)cc1	-1	-2	2	-5	-2
SMILES	RanGTP-Imp inh	Runt-SMMHC FRET	Hck-Nef inh	CaV13 ICDI inh	Runt-CBFb FRET
CCc1nc2ccc(C(=O)Nc3nnc(C)s3)cc2nc1CC	-3	0	23	-4	-2
Cc1cccc2c(C(=O)O)c3cccc(C)c3nc12	?	/	/	-4	/
Cc1cccc(NC(=O)c2ccc(Cn3cc(C(F)(F)F)ccc3=O)cc2)c1	48*	1	1	-4	-4
COc1cccc(C(=O)Nc2ccc(S(=O)(=O)Nc3onc(C)c3C)cc2)c1	3	-4	1	-5	-3
COc1ccc(NC(=O)CSc2nncn2C)cc1	4	/	/	-5	/
COc1ccc(N2C(=O)N(Cc3ccc(C)cc3)c3ccccc3S2(=O)=O)cc1	1	3	17	-3	-1
N=c1c(S(=O)(=O)c2ccccc2)cc2c(=O)n3ccccc3nc2n1C1CCCC1	144*	/	/	16	/
CCNc1cc2oc(=O)c(CN3CCOCC3)c(C)c2cc1C	/	39	82*	/	13
CCOCCCn1c(SCC(=O)NCc2ccc3c(c2)OCO3)nc2ccccc2c1=O	-2	-1	22	-7	-5
CC(=O)N1CC=C2C(C#N)=C(N)C(C#N)(C#N)C(CCc3ccccc3)C2C1 (stereo unspecified)	5	14	-3	-3	8
O=C(Nc1ccc(F)c(Cl)c1)NC1CC1	2	1	13	-5	-1
CCCCC(=O)Nc1nn(CC)c2nc3c(C)cccc3cc12	37*	/	/	-2	/
O=C(Nc1ccc(N2CCOCC2)cc1)Nc1ccc2nc(-c3ccco3)c(-c3ccco3)nc2c1	26*	11	10	-10	12
Cc1csc(NC(=O)CN2C(=O)c3ccccc3C2=O)c1C(N)=O	3	-2	17	-4	1
O=C(O)c1cc(-c2ccc(Br)s2)nc2ccccc12	18*	/	/	-4	/
COCC(=O)OC/C(O)=C(\C#N)c1nc2ccccc2[nH]1	6	7	8	-13	3
CCOC(=O)C1(Cc2cccc(OC)c2)CCN(Cc2cnc(SC)nc2)CC1	68*	7	17	-4	4
Cn1c(NNC(=O)c2ccc(C(C)(C)C)cc2)cc(=O)n(C)c1=O	7	77*	1	-7	41
Nn1c(SCC(=O)N2CCCC2)nnc1-c1cccs1	/	/	/	33*	/
FC(F)(F)c1cccc(NC(=S)Nc2cccc(NC(=S)Nc3cccc(C(F)(F)F)c3)n2)c1	15*	5	1	0	23
O=C(Nc1ccc2nc(-c3ccco3)c(-c3ccco3)nc2c1)NC1CC1	62*	-67	46	/	-17
OCC(Cc1ccccc1)Nc1c2ccccc2nc2ccccc12 (stereo unspecified)	118*	59*	7	-2	61*
CCCn1c(=N)c(C#N)cc2c(=O)n3cccc(C)c3nc21	148*	/	32	/	/
